Experimental findings from PubChem BioAssay are described below.

As usually defined, the inhibition is the drop in the measured response relative to a control, in per cent.

Active and inactive are the calls of the source.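 How the source made its calls, unless noted: active means NADPH fluorescence slope more negative than the mean of all samples by about 3 SD, 99.7% confidence; inactive means the rest.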

A short description of test [1]: inhibitors of TNFa-induced NFkB p65 translocation, primary screen, imaging, HUVEC, MLSMR starter and 10KST1 sets (AID 438;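 active means inhibition above 20% together with a positive visual image hit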;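 further: compound added about 3h40 before a 20 min TNFalpha stimulation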;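 on inhibition: signal is the nuclear over cytoplasmic p65 intensity ratio per well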). The settings on record: HUVEC TNFa-induced p65 nuclear translocation; cell count: measured here: nuclei count (cytotoxicity indicator), at 2.08 µM; inhibition: at 2 µM, stronger effect = higher value, 0% TNFa-plus-vehicle, 100% no-TNFa wells.
Test [2] is described as follows: inhibitors of mutant huntingtin aggregation, primary screen, imaging, exon1htt(103Q)mCFP cells, high-content imaging (AID 483;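 active means visual image review flags a hit and inhibition of aggregation exceeds 20%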;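 further: compound exposure lasted 3 days before fixation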;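 on nuclei count: percent of the per-plate median nuclei count of sample wells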). The settings on record: exon1htt(103Q)mCFP cell line, aggregate imaging, at 2 µM; inhibition of aggregation: stronger effect = higher value; nuclei count: measured here: cell count, toxicity.
Test [3] is described as follows: inhibitors of E-selectin induction by TNFa, primary screen, imaging, HUVEC, immunofluorescence, MLSMR starter and 10KST1 sets (AID 487;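 active means visually confirmed hit in the image check and inhibition above 20%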;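 on inhibition: signal is fraction of cell area covered by stained E-selectin grains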;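 on nuclei count: 100% = median nuclei count of all wells on the same plate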). The settings on record: HUVEC TNFalpha-induced E-selectin immunofluorescence imaging, at 2 µM; inhibition: stronger effect = higher value; nuclei count: measured here: cell number, toxicity.
Test [4] addresses Voltage-gated potassium channel subunit beta-2 (Rattus norvegicus) (UniProt P62483). The test can be described thus: KvBeta enzyme negative modulators, primary screen, biochemical, NADPH fluorescence (AID 622;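 active means fluorescence slope higher than the sample average by over 3 SD, cut at about -0.22 in these data, passing the limit was not always enough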;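 further: slope of raw intensity against log time taken from 70 to 1610 s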). The settings on record: recombinant KvBeta, 4-cyanobenzaldehyde reduction, at 10 µM, stronger effect = higher value.
Test [5] has the same target. In words: KvBeta positive modulators, primary screen, biochemical, NADPH fluorescence (AID 623).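 Further: fluorescence intensity change per second fitted from 20 to 320 s.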 The settings on record: Recombinant KvBeta, NADPH fluorescence decrease slope, 10 min; at 10 µM; stronger effect = lower value.
The target of test [6] is Muscarinic acetylcholine receptor M4 (Homo sapiens) (UniProt P08173). The test can be described thus: compounds altering M4/GIRK thallium flux, either direction, primary screen, M4 allosteric agonist project, cell-based, HEK293 M4/GIRK, BTC-AM (AID 625;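 active means fluorescence slope after compound addition differing from the mean of all tested samples at 99.7% confidence, mostly higher but some lower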;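 further: thallium influx through GIRK channels coupled to M4 in HEK293 cells with BTC-AM dye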). The settings on record: at 10 µM, actives lie on both sides. Summed up: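 Material: M4/GIRK1/GIRK2 stable HEK293 cell line. Medium: pH 7.3 thallium assay buffer. Dosing: single compound concentration, 10 µM final. Schedule: 1 h dye loading, 2 min kinetic read. Measured by: kinetic fluorescence with BTC-AM dye. Read-out: post-addition slope, 15–24 s, of baseline-normalized fluorescence. Benchmarks: carbachol and DMSO controls.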

Test [7] can be described thus: inhibitors of Sendai virus-induced IRF3 signaling, primary screen, TLR/RLR signaling modifier project, cell-based, Sendai virus stimulus, luciferase, 10K MLSCN set (AID 602276;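 active means inhibition at or above 50% at 10 µM; inactive means inhibition below 50%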;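 further: firefly luciferase from ISG56 promoter only with Renilla not read in this screen; 0% = Sendai virus plus DMSO and 100% = medium plus DMSO without virus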). The settings on record: HEK293 RL24 IRF3 luciferase reporter, at 10 µM, stronger effect = higher value.
The nature of test [8]: inhibitors of poly I:C-induced TLR3 signaling, primary screen, cell-based, poly I:C stimulus, luciferase, 10K MLSCN set (AID 602277;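 active means inhibition of the reporter signal at or above 50%; inactive means inhibition below 50%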). The settings on record: HEK293-TLR3 RL24 IRF3 luciferase reporter, at 10 µM, stronger effect = higher value. In general terms: In a reporter assay the amount or activity of a reporter protein is the signal.

Chain of Voltage-gated potassium channel subunit beta-2 (Rattus norvegicus) (P62483 whole entry, looked up): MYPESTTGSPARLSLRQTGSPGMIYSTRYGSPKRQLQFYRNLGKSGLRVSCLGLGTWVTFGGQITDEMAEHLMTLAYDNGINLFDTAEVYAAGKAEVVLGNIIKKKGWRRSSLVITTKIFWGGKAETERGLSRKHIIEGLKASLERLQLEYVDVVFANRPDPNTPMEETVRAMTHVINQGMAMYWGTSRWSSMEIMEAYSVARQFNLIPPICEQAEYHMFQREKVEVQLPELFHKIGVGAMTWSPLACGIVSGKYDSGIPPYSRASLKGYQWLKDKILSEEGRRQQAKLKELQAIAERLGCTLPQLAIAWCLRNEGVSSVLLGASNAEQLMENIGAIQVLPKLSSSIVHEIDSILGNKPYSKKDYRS
Chain of Muscarinic acetylcholine receptor M4 (Homo sapiens) (P08173 whole entry, looked up): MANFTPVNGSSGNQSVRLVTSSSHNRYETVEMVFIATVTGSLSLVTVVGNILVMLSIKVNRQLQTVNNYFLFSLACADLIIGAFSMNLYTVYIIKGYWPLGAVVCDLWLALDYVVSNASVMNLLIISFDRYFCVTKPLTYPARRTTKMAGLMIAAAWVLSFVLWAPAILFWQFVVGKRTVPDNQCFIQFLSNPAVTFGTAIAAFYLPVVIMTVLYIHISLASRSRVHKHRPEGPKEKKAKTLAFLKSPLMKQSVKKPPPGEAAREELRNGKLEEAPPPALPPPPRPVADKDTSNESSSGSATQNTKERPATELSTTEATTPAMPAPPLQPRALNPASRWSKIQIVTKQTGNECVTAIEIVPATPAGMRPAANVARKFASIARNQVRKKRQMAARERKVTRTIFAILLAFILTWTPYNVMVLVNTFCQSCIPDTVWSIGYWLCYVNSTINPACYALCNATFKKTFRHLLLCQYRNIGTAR

`O=C(CN1CCN(C(=O)c2ccccc2)CC1)Nc1ncc(Br)cc1Br`: the cell count in test [1] came to 622. For the same compound, the inhibition in test [1] was 7.6% (inactive); in test [3], 2.6% (inactive); in test [7], -7.57% (inactive); in test [8], 5.71% (inactive). Moreover, the inhibition of aggregation in test [2] was -6.8% (inactive). In addition, the nuclei count in test [2] amounted to 95.9%; in test [3] it was 99.9%. Moreover, the fluorescence slope is -0.45 (inactive) in test [4] and 0.00598 (inactive) in test [6]. The NADPH fluorescence slope in test [5] was 3.1e-05 (inactive).
As to `Cc1ccnc(NC(=O)CCC(=O)N(CC(=O)NC2CCCCC2)c2cccc(C)c2C)c1`, the cell count in test [1] turned out to be 426. Moreover, the inhibition in test [1] is 4.4% (inactive); in test [3], 28.9% (inactive); in test [7] it was 13.1% (inactive); in test [8], 18.7% (inactive). For the same compound, in test [2], the inhibition of aggregation was -2.4% (inactive). For the same compound, the values for the nuclei count in test [2] and in test [3] were 103% and 125%, respectively. For the same compound, the figures for the fluorescence slope in test [4] and in test [6] were -0.626 (inactive) and 0.00484 (inactive), respectively. In addition, in test [5], the NADPH fluorescence slope is 3.3e-05 (inactive).
`Cc1ccc(CNC(=O)C2CCN(S(=O)(=O)c3c(C)noc3C)CC2)cc1`: the cell count in test [1] came out at 475. Further, the inhibition was 4.8% (inactive) in test [1], -2.1% (inactive) in test [3], -1.36% (inactive) in test [7] and 6.94% (inactive) in test [8]. The inhibition of aggregation in test [2] is 14% (inactive). For the same compound, the nuclei count in test [2] is 91.5%; in test [3], 104%. Besides, the fluorescence slope was -0.493 (inactive) in test [4] and 0.00571 (inactive) in test [6]. Also, in test [5], the NADPH fluorescence slope is 8.6e-05 (inactive).
Turning to `Fc1ccccc1-c1nc(-c2ccccc2)no1`, the cell count in test [1] stood at 632. The inhibition is 13.8% (inactive) in test [1], -5.4% (inactive) in test [3], -27.9% (inactive) in test [7] and -60% (inactive) in test [8]. For the same compound, the inhibition of aggregation in test [2] was 3.3% (inactive). The nuclei count amounted to 103% in test [2] and 97.2% in test [3]. The fluorescence slope in test [4] was -0.554 (inactive); in test [6], 0.00608 (inactive). The NADPH fluorescence slope in test [5] was -7.9e-05 (inactive).
Consider `COc1ccc(C)cc1-n1nnnc1SCC(=O)NC(=O)NCc1ccco1`, for which the cell count in test [1] turned out to be 180. Also, the inhibition in test [1] was -9.6% (inactive); in test [3] it was 8.9% (inactive); in test [7] it was 16.7% (inactive); in test [8], 16% (inactive). For the same compound, in test [2], the inhibition of aggregation is 25% (inactive). Moreover, the nuclei count in test [2] stood at 65.2%; in test [3] it was 90.6%. Besides, the fluorescence slope was -0.57 (inactive) in test [4] and 0.00596 (inactive) in test [6]. Further, in test [5], the NADPH fluorescence slope is -1.3e-05 (inactive).
Consider `CCn1ncc(C2=NOC(C(=O)N3CCC(C(N)=O)CC3)C2)c1C` (centres undefined), for which the cell count in test [1] was 846. The inhibition is -7.8% (inactive) in test [1], -117% (inactive) in test [3], -11.4% (inactive) in test [7] and -7.82% (inactive) in test [8]. Moreover, in test [2], the inhibition of aggregation is -19.8% (inactive). Also, the figures for the nuclei count in test [2] and in test [3] were 105% and 109%, respectively. For the same compound, the fluorescence slope in test [4] was -0.47 (inactive); in test [6], 0.00576 (inactive). Moreover, the NADPH fluorescence slope in test [5] was 3.7e-05 (inactive).
Turning to `O=C(c1ccccc1)c1coc2ccc(O)c(CN3CCOCC3)c12`, the cell count in test [1] was 651. The inhibition in test [1] was -5.8% (inactive); in test [3], 1.5% (inactive); in test [7] it was 14.5% (inactive); in test [8] it was 18.2% (inactive). The inhibition of aggregation in test [2] is 8.4% (inactive). The nuclei count in test [2] was found to be 77.4%; in test [3], 102%. The fluorescence slope in test [4] was -0.577 (inactive); in test [6], 0.00407 (inactive). Also, the NADPH fluorescence slope in test [5] is 3.5e-06 (inactive).
Take `O=C(Nc1cccnc1)Nc1ccc2c(c1)OCO2`: the cell count in test [1] stood at 420. Also, the inhibition was 0.8% (inactive) in test [1], 6% (inactive) in test [3], -19.2% (inactive) in test [7] and -53.4% (inactive) in test [8]. Also, the inhibition of aggregation in test [2] is -14.9% (inactive). Besides, the nuclei count in test [2] came to 121%; in test [3], 51.1%. The fluorescence slope is -0.418 (inactive) in test [4] and 0.00717 (inactive) in test [6]. In test [5], the NADPH fluorescence slope was 6.4e-06 (inactive).
In the case of `CCCCN(CCCNC(=O)C1CCN(S(=O)(=O)CC)CC1)c1ccccc1`, the cell count in test [1] worked out at 547. The inhibition is 7.2% (inactive) in test [1], -81.6% (inactive) in test [3], 8.2% (inactive) in test [7] and 25.8% (inactive) in test [8]. For the same compound, in test [2], the inhibition of aggregation is -2.7% (inactive). For the same compound, the nuclei count in test [2] was found to be 130%; in test [3], 165%. Also, the figures for the fluorescence slope in test [4] and in test [6] were -0.441 (inactive) and 0.00466 (inactive), respectively. The NADPH fluorescence slope in test [5] was 2.9e-05 (inactive).
`NC(=O)C1(N2CCCCC2)CCN(C2CC(=O)N(Cc3cccs3)C2=O)CC1` (centres undefined): the cell count in test [1] came out at 378. Also, the inhibition in test [1] is -2.6% (inactive); in test [3], -117% (inactive); in test [7], 10.3% (inactive); in test [8], 20.4% (inactive). Also, the inhibition of aggregation in test [2] was 5.2% (inactive). Moreover, the nuclei count was 82.9% in test [2] and 84.9% in test [3]. Further, the fluorescence slope in test [4] is -0.458 (inactive); in test [6], 0.00707 (inactive). The NADPH fluorescence slope in test [5] is -3.2e-05 (inactive).
Regarding `CCOC(=O)Nc1c(C(=O)OC)[nH]c2cccc(OC)c12`, the cell count in test [1] came out at 526. The inhibition in test [1] is -0.5% (inactive); in test [3], -32.4% (inactive); in test [7], -7.18% (inactive); in test [8], -3.25% (inactive). The inhibition of aggregation in test [2] was -15.7% (inactive). In addition, the nuclei count in test [2] was found to be 109%; in test [3] it was 126%. Moreover, the fluorescence slope was -0.478 (inactive) in test [4] and 0.00517 (inactive) in test [6]. For the same compound, the NADPH fluorescence slope in test [5] was 3e-05 (inactive).
In the case of `CCNC(=O)CC1C(=O)N(c2ccccc2)C(=O)N1Cc1ccc(OC)cc1` (centres undefined), the cell count in test [1] stood at 442. The inhibition in test [1] was 5.9% (inactive); in test [3], -289% (inactive); in test [7], 14.5% (inactive); in test [8] it was 21.8% (inactive). The inhibition of aggregation in test [2] was -1.6% (inactive). The nuclei count was determined as 69.1% in test [2] and 92.6% in test [3]. The fluorescence slope was -0.567 (inactive) in test [4] and 0.00553 (inactive) in test [6]. In addition, in test [5], the NADPH fluorescence slope is 2e-05 (inactive).
As to `CCn1cc(C(=O)NCC2COc3ccccc3O2)c2cc(OC)c(OC)cc2c1=O` (centres undefined), the cell count in test [1] was 481. The inhibition in test [1] is -29.9% (inactive); in test [3] it was -124% (inactive); in test [7], 11.8% (inactive); in test [8], -1.62% (inactive). Moreover, the inhibition of aggregation in test [2] is -6.2% (inactive). For the same compound, the nuclei count in test [2] amounted to 101%; in test [3], 116%. For the same compound, the fluorescence slope in test [4] was -0.481 (inactive); in test [6], 0.00554 (inactive). Besides, the NADPH fluorescence slope in test [5] was -6.7e-05 (inactive).
Consider `O=C(CN1CCOCC1)N1CCN(C(=O)CN2CCOCC2)CC1`, for which, in test [1], the cell count turned out to be 557. In addition, the inhibition in test [1] was -51% (inactive); in test [3] it was -63.9% (inactive); in test [7], 12.4% (inactive); in test [8] it was 17.7% (inactive). Also, the inhibition of aggregation in test [2] is -14% (inactive). Also, the nuclei count in test [2] and in test [3] was 120% throughout. Further, the fluorescence slope in test [4] is -0.468 (inactive); in test [6], 0.00604 (inactive). For the same compound, the NADPH fluorescence slope in test [5] is 9.6e-05 (inactive).
